Most compounds without a hit are left out; they make up all but 3.3% or so of the library.
Arrestin-AP2 inh: blocks beta-arrestin peptide binding to AP2 adaptin; FITC-arrestin peptide / GST-AP2 beads, flow cytometry; AP2 beta2 appendage carries R879A mutation; inhibition, % at 10 µM; 340,000 tested, 0.31% active;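 active means inhibition above a set limit, near 3 SD of compounds lacking own fluorescence, cut at about 54% in these data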
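Measured by: flow cytometry, FL1 (488/535 nm); Material: AP2 appendage R879A on GSH beads; Evaluation: percent response; Timing: pre-incubation 12 min, peptide binding 1 h, room temperature; Also added: 50 nM FITC-arrestin peptide; Medium: PBS with 0.05% Tween 20 and 0.1% BSA.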
ABCB6 inh 2: human ABCB6 transporter inhibition. K562-ABCB6 porphyrin accumulation, flow cytometry, 1 h; hits give low values. fluorescence ratio to DMSO, % at 10 µM. 360,000 tested, 0.19% active. AID 602162;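 active means fluorescence ratio to DMSO below 75%, the collection mean minus 3 SD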;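 further: signal is porphyrin accumulated inside mitochondria; lower ratio means ABCB6 inhibition with less porphyrin fluorescence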
NRP1-CendR mod: modulators of CendR peptide binding to human neuropilin-1. O14786. FAM-RPARPAR peptide binding to NRP-1, fluorescence polarization. inhibition, % at 25 µM. 360,000 tested, 0.85% active;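 active means inhibition or corrected inhibition above about 18%, plus a signal ratio from 0.5 to 1.5, limit read from the data, passing the limit was not always enough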
Target sequence (O14786 whole entry, looked up): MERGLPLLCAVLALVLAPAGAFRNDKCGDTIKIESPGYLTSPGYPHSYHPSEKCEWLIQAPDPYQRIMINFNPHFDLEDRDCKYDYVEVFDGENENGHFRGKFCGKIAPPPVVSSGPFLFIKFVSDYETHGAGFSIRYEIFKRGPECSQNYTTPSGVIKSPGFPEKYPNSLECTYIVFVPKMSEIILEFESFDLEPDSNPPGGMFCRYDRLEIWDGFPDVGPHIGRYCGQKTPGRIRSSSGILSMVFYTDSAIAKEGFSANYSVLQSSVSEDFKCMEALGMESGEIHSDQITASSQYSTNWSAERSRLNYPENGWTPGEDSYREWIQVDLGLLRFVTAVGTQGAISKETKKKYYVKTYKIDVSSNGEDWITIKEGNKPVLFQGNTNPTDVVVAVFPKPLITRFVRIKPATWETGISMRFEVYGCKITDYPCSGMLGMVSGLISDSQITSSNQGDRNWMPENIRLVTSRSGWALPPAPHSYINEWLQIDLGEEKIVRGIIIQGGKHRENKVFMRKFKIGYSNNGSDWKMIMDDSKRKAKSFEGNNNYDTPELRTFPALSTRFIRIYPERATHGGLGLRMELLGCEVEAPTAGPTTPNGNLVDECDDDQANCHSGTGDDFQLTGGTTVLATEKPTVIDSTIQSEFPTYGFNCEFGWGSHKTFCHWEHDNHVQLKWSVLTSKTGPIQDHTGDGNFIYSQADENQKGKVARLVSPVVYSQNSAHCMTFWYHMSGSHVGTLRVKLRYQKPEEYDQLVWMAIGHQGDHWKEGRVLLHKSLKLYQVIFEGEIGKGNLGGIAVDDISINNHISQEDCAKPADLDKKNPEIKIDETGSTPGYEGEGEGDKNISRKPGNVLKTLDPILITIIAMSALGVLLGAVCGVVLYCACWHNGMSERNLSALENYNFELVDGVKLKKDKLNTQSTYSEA
Myeloid diff 2: compounds promoting myeloid differentiation | ER-HoxA9 myeloid progenitors, lysozyme-GFP differentiation, flow cytometry | calls only at 10 µM | 360,000 tested, 1% active | AID 624256;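 active means normalized GFP-positive differentiation at or above the plate's own cutoff, the solvent-only control mean plus 3 SD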;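 further: cells exposed to compound for four days before flow analysis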
Exocytosis inh: blocks lytic granule exocytosis | TALL-104 LAMP-1 surface exposure, flow cytometry; cells stimulated with thapsigargin and PMA | inhibition, % at 10 µM | 360,000 tested, 0.66% active;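 active means inhibition above about 55%, limit read from the data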
ATG4B inh: inhibitors of human ATG4B cysteine protease | Q9Y4P1 | ATG4B cleavage of LC3-PLA2, NBD-HPC fluorescence, 1 h | inhibition, % at 8.33 µM | 340,000 tested, 0.51% active | AID 504462; in the data active means inhibition above about 40%
Numbers stand for hits; 0 = inactive; ? = inconclusive; - = no result shown; + = active, no number.

SMILES | Arrestin-AP2 inh | ABCB6 inh 2 | NRP1-CendR mod | Myeloid diff 2 | Exocytosis inh | ATG4B inh
CCOC(=O)C1=C(c2ccccc2)NC(SCC(=O)Nc2ccc(C)cc2)=C(C#N)C1c1ccco1 (stereo unspecified) | - | 0 | 0 | 0 | 0 | 0
Cc1c2cc(O)c(=O)cc-2oc2cc(O)c(O)cc12 | 0 | 0 | 0 | + | 0 | 0
Cc1cc2c(SCc3ccccc3Cl)nc(N)nc2nc1C | 0 | 0 | 0 | + | 0 | 0
O=C(NCCCO)c1ccc2nc(-c3ccco3)c(-c3ccco3)nc2c1 | 0 | 0 | 0 | 0 | 0 | 0
CCOC(=O)Cn1cc(/C=N/N2C(=O)C3C4C=CC(C4)C3C2=O)c2ccccc21 (stereo unspecified) | 0 | 0 | 0 | 0 | 0 | 0
O=C(c1ccccc1)C1CC1c1ccccc1 (stereo unspecified) | - | 0 | 38 | 0 | 0 | -
CC(=O)Nc1nc2nc(-c3ccccc3)cc(-c3ccccc3)n2n1 | 0 | 0 | 0 | 0 | 0 | 0
N#CC(=C(O)CN1CCN(c2ccccc2F)CC1)c1nc(-c2ccc(Cl)cc2)cs1 | 0 | 0 | 0 | 0 | 0 | 0
CN1CCN(C2=CC3=CC(=C(C#N)C#N)CCC3CC2)CC1 (stereo unspecified) | 0 | 0 | 0 | + | 0 | 0
Cc1oc2c(c1C(=O)c1ccc(Cl)cc1)C(=O)C(=O)c1ccccc1-2 | 0 | 0 | 0 | ? | 104 | 0
Cc1ccc(C(=O)NCCn2c(N)c(C#N)c3nc4ccccc4nc32)cc1 | 0 | 0 | 0 | + | 0 | 0
Cc1ccc(F)c(NC(=O)/C(C#N)=C(\O)c2ccc(C(C)(C)C)cc2)c1 | 0 | 0 | 0 | 0 | 0 | 0
CCOc1ccc(-c2nc(C#N)c(N3CCN(C)CC3)o2)cc1 | 0 | 0 | 0 | 0 | 0 | 0
C[C@H](CO)N1C[C@H](C)[C@@H](CN(C)C(=O)Nc2cccc(F)c2)Oc2ncc(Br)cc2C1=O | - | 0 | 0 | 0 | 0 | -
CCCC(C)NC(=O)CN(Cc1ccco1)S(=O)(=O)c1ccccc1 (stereo unspecified) | 0 | 0 | 23 | 0 | 0 | 0
COc1ccccc1CN1CC(C(=O)NCc2cccc(Cl)c2)CCC1=O (stereo unspecified) | 0 | 0 | 0 | 0 | 0 | 0
O=C(C1CCCN(S(=O)(=O)c2cccc3nonc23)C1)N1CCN(c2cccc(Cl)c2)CC1 (stereo unspecified) | 0 | 0 | 0 | + | 0 | 0
COc1cccc(C(=O)N2CCCC(c3nc(-c4cccs4)no3)C2)c1 (stereo unspecified) | 0 | 0 | 0 | 0 | 0 | 0
Cc1cccc(C)c1NC(=O)C(c1ccc(C#N)cc1)n1c(=O)c(-c2ccco2)nc2ccccc21 (stereo unspecified) | - | - | 0 | 0 | 0 | -
CCN1CCN(CC(=O)Nc2cccc(C)c2C)C(=O)C1=O | 0 | 0 | 21 | 0 | 0 | 0
Cc1cc(C)c(NC(=O)C2CCCN2CCO)c(C)c1 (stereo unspecified) | 0 | 0 | 0 | + | 0 | 0
Cc1ccccc1C(=O)N=c1ccn(-c2nc3ccccc3nc2NS(=O)(=O)c2ccc(F)cc2)cc1 | 0 | 0 | 0 | 0 | 0 | 0
O=C(CC1C(=O)NCCN1Cc1cccc(Oc2ccccc2)c1)NCCCn1cccn1 (stereo unspecified) | 0 | 0 | 23 | 0 | 0 | 0
CCSc1n[nH]c2nc3c(c(=O)n12)C1(CCCCC1)Cc1ccccc1-3 | 0 | 0 | 0 | 0 | 0 | 0
CCCCCN1CC(=O)N2C(C)c3[nH]c4ccccc4c3C[C@H]2C1=O (stereo partly specified) | 0 | 0 | 0 | + | 0 | 0
SMILES | Arrestin-AP2 inh | ABCB6 inh 2 | NRP1-CendR mod | Myeloid diff 2 | Exocytosis inh | ATG4B inh
O=C(c1ccccc1)c1c[nH]c2cc3c(cc2c1=O)OCCO3 | 0 | 0 | 0 | 0 | 0 | 0
COc1ccc(OCCCC(=O)Nc2ccc3c(c2)OCCO3)cc1 | 0 | 0 | 0 | 0 | 0 | 0
O=C(c1ccccc1F)N1CCCc2ccccc21 | 0 | 0 | 0 | + | 0 | 0
CC1CCCN(C(=O)c2ccc3c(c2NCCO)C(=O)c2ccccc2C3=O)C1 (stereo unspecified) | 0 | 0 | 18.8 | 0 | 0 | 0
CSc1ccccc1NC(=O)COc1ccccc1C | 0 | 0 | 0 | + | 0 | 0
CC1CCN(C(=O)c2nc[nH]c2C(=O)N2CCc3ccccc3C2)CC1 | 0 | 0 | 29 | 0 | 0 | 0
O=C(CCNS(=O)(=O)c1ccccc1C(F)(F)F)N1CCN(c2ccccc2O)CC1 | 0 | 0 | 0 | 0 | 0 | 0
O=C(C=Cc1ccccc1)c1ccc([N+](=O)[O-])cc1 | 0 | 0 | 18 | 0 | 0 | 0
O=C(COC(=O)CNC(=O)c1cc(Cl)cc([N+](=O)[O-])c1)NC(=O)NCc1ccco1 | 0 | 0 | 0 | 0 | 0 | 0
O=C(NCCN1CCN(C(=O)c2cccc(OC(F)F)c2)CC1)c1cccc(OC(F)F)c1 | 0 | 0 | 22 | 0 | 0 | 0
COc1ccc(C(=O)N/C(=C\c2cn(S(=O)(=O)N(C)C)c3ccccc23)C(=O)N2CCCC2)cc1 | - | 0 | 0 | 0 | 0 | -
COc1ccccc1NNC(=O)C(O)(c1ccccc1)c1ccccc1 | 0 | 0 | 0 | 0 | 104 | 0
O=C(Nc1cc(-c2ccccc2)nn1C1CCCCC1)c1ccc(Cl)cc1 | 0 | 0 | 0 | 0 | 0 | 0
Cc1ccccc1NC1=C/C(=N\S(=O)(=O)c2cccs2)c2ccccc2C1=O | 0 | 0 | 0 | ? | 0 | 95
Cc1ccc(N(CC(=O)NCC2CCCO2)S(=O)(=O)c2ccc(Cl)cc2)cc1C (stereo unspecified) | 0 | 0 | 0 | 0 | 0 | 0
O=c1c2ccccc2nc(CSc2nnnn2-c2ccccc2)n1-c1ccccc1Cl | 0 | 0 | 0 | 0 | 0 | 0
Cc1cc(S(=O)(=O)c2ccc([N+](=O)[O-])cn2)ccc1Br | 0 | 0 | 22 | ? | 0 | 0
FCCCOc1ccc(-c2nccc(-c3ccccn3)n2)cc1 | 0 | 0 | 21 | 0 | 0 | 0
CN(C(=O)CC1C(=O)NCCN1Cc1cccc(F)c1F)C1CC(C)(C)NC(C)(C)C1 (stereo unspecified) | 0 | 0 | 0 | 0 | 0 | 0
Cc1[nH]c2ccccc2c1C(=O)CSc1nc2cc(S(=O)(=O)N3CCCCC3)ccc2o1 | 0 | 69 | 0 | 0 | 0 | 0
COc1ccc(F)cc1-c1cc(C(=O)NCc2cccc(C(F)(F)F)c2)[nH]n1 | - | 0 | 18 | 0 | 0 | -
COc1ccc(OC)c(NC(=O)CCNS(=O)(=O)c2cccc3nonc23)c1 | 0 | 0 | 28 | 0 | 0 | 0
COc1ccccc1-n1c(SCC(=O)N2CCCC2)nnc1-c1ccccc1 | 0 | 0 | 21 | 0 | 0 | 0

Screening results deposited in PubChem by several laboratories.
